Bioassay records from PubChem.
UPR CHOP act: activators of apoptotic arm of unfolded protein response (CHOP) | activation, % at 10 µM | CHO-CHOP luciferase reporter, UPR activation, luminescence; percent of tunicamycin response over DMSO baseline | 330,000 compounds, 0.34% hits;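 active = at 10 µM dose, activation of 40% or more, normalized to positive control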;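 note: 100% = tunicamycin at 10 µg/mL and 0% = DMSO alone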
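assay system = CHO CHOP reporter cells | amount = 500 CHO-CHOP cells per well | buffer or medium = F12 with 10% FBS | incubation = 16-18 h cell attachment, then 6 h compound exposure, 37 °C | detection = luminescence read with Steady-Glo | read-out = percent activation relative to tunicamycin control | controls = tunicamycin high control, DMSO low control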
TMEM16A act: activates or potentiates the mouse TMEM16A chloride channel | Q8BHY3 | HEK293 TMEM16A/YFP-H148Q/I152L, iodide quench fluorescence; hits give low values | B-score at 10 µM | 340,000 compounds, 0.3% hits;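 active = fluorescence-ratio B-score plate-corrected deviation score at least 3 library SD below zero, with starting fluorescence score within 5 deviations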;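 note: channel opened by trigger with iodide after compound preincubation; score built on the fluorescence ratio of max minus min over baseline; more negative score means more quench and so TMEM16A activation or potentiation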
CHOP inhibitor: CHOP inhibition in unfolded protein response; CHO-K1 CHOP-promoter luciferase, tunicamycin-induced, 15-18 h; inhibition, % at 10 µM; 220,000 compounds, 3.8% hits;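 active = compounds that reduced the stress-induced luciferase reporter signal by more than about 70% of percent inhibition, limit read from the data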;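 note: 0% = tunicamycin plus vehicle and 100% = wells without tunicamycin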
Hep lipid drop: hepatic lipid droplet formation modulation. AID 1656. inhibition, % at 6.5 µM. AML12 mouse hepatocytes, oleate lipid droplets, BODIPY imaging. 240,000 compounds, 0.4% hits;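 active = lipid droplet intensity inhibited by at least 50%, with more than 500 cells counted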
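material = mouse AML12 hepatocyte cell line, fixed after treatment | also added = 100 µM oleic acid challenge | doses = compound at 6.5 µM only | schedule = overnight exposure | technique = Image-based BODIPY and DAPI two-channel analysis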
XBP1 UPR activ: activators of adaptive arm of unfolded protein response (XBP1); CHO-XBP1 luciferase reporter, IRE1-XBP1 UPR activation, luminescence; percent of tunicamycin response, DMSO as zero; activation, % at 20 µM; 330,000 compounds, 0.33% hits; AID 463104;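 active = versus positive control, 20 µM dose yields 30% or more activation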;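 note: 100% = tunicamycin at 10 µg/mL and 0% = DMSO only wells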
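Material: CHO cell line with stable XBP1 luciferase reporter; schedule: 16-18 h cell attachment at 37 °C, then 6 h compound exposure; signal: glow luminescence from Steady-Glo reagent; medium: serum-containing F12 medium, 10% FBS; benchmarks: tunicamycin 10 µg/mL and vehicle-only wells; read-out: percent activation relative to tunicamycin reference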
ANO1 block: blocks the mouse calcium-activated chloride channel TMEM16A | Q8BHY3 | HEK293 TMEM16A/YFP iodide influx fluorescence, ionomycin | normalized B-score (activity score, 25-100; higher = stronger inhibition) at 10 µM | 310,000 compounds, 1.2% hits;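 active = ratio plate-corrected score three or more library SD toward inhibition, starting fluorescence score within five deviations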;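 note: score derived from kinetic fluorescence span divided by baseline fluorescence per well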
CHOP UPR conf: apoptotic UPR (CHOP) activation, confirmed | shares compounds with UPR CHOP act | CHO-CHOP cells, CHOP-luciferase reporter luminescence; percent of tunicamycin response, DMSO as zero | activation, % at 10 µM | 1,000 compounds, 64% hits | AID 463112; in the data active = activation above about 33%;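 note: 0% = DMSO wells and 100% = tunicamycin 10 µg/mL wells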
XBP1 UPR conf: adaptive UPR (XBP1) activation, confirmed | shares compounds with XBP1 UPR activ | CHO-XBP1 IRE1-XBP1 luciferase reporter, luminescence | activation, % at 20 µM | 1,000 compounds, 63% hits | AID 485299;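 active = reporter signal at least 30% of the positive control's activation in two or more of four replicate wells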;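 note: plate controls were DMSO negative control for no effect and tunicamycin 10 µg/mL positive control for full effect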
TMEM16A reconf: TMEM16A (mouse) chloride channel inhibition, re-confirmation. shares compounds with ANO1 block. HEK293 TMEM16A/YFP-H148Q, iodide quench fluorescence; ionomycin added to raise cell calcium. inhibition, % at 10 µM. 2,300 compounds, 39% hits;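 active = mean duplicate percent inhibition, scaled so buffer wells are 0 and the reference blocker 100, over three buffer SD above buffer mean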
HEK293 Ca mobil: alters calcium mobilization in TMEM16A HEK293 cells, counter-screen; 2,300 compounds, 2% hits; TMEM16A/YFP HEK293, Fluo4 calcium mobilization; calcium response (% of ionomycin), % at 10 µM; AID 652231; shares compounds with ANO1 block;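 active = duplicate-averaged calcium signal over 20% of the ionomycin maximum, relative to buffer baseline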;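 note: each well's signal is peak minus trough fluorescence divided by its pre-addition baseline; 0% = buffer wells and 100% = ionomycin wells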
YFP-HEK293 quench: counter-screen for TMEM16A inhibitors: effect in parental YFP-HEK293 cells. shares compounds with ANO1 block. iodide YFP quench, ionomycin. YFP ratio F(max-min)/F0 at 10 µM. 2,300 tested, under 10 active;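 active = yellow fluorescent protein signal ratio exceeding the buffer control mean by over 5 SD of those controls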;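 note: ratio is mean of duplicate wells from kinetic YFP trace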
ClC-1 rat inh: blocks the rat ClC-1 voltage-dependent chloride channel; ratio percent, % at 10 µM; 2,300 tested, under 10 active; CHO ClC-1-YFP, iodide influx fluorescence quench; iodide control reads 0, buffer control 100; shares compounds with ANO1 block;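 active = duplicate-mean ratio percent above the mean of iodide-only control wells, which defines zero, plus 5 of their SD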;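 note: higher percent means stronger block of ClC-1 iodide influx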
Target sequence (P35524 whole entry, looked up): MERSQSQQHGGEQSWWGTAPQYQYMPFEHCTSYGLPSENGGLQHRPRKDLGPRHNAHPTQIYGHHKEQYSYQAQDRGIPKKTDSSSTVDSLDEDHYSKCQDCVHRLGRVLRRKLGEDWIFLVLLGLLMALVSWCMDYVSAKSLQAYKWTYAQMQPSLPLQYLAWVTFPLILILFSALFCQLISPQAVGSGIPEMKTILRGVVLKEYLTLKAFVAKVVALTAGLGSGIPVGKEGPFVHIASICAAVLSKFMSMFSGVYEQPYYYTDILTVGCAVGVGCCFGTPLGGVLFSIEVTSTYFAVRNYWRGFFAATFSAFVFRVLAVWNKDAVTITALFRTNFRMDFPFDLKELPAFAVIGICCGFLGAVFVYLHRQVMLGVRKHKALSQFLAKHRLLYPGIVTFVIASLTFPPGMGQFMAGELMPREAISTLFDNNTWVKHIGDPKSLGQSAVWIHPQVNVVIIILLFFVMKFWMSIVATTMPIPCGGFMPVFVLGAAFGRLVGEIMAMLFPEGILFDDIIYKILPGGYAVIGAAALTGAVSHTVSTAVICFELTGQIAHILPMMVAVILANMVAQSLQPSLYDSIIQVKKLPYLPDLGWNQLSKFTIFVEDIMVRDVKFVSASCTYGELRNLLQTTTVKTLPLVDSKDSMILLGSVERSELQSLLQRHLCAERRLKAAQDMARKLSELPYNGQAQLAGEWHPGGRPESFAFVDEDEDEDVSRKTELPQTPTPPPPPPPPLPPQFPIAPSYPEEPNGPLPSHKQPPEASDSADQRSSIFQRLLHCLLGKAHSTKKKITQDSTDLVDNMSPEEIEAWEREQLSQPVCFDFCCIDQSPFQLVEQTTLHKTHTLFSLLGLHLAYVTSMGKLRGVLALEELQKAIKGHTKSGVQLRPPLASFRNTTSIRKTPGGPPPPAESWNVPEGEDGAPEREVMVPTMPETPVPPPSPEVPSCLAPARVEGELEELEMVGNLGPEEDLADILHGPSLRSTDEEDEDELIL
Starred values were filed as active, the others as inactive; i = inactive; / = no result shown. Hits are enriched below; roughly 4.2% of the tested compounds scored in any of these assays.

SMILES	UPR CHOP act	TMEM16A act	CHOP inhibitor	Hep lipid drop	XBP1 UPR activ	ANO1 block	others
CCCC[N+]12CCC(CC1)C(Cc1ccccc1)C2 (stereo unspecified)	1	i	0	-4	-3	i
COc1ccc(CCNC(C)CCc2ccc(OC)cc2)cc1 (stereo unspecified)	-1	i	18	-21	-3	i
O=C(Oc1c(Cl)cc(Cl)c2ccccc12)N1CCCCC1	0	i	77*	1	-1	100*	TMEM16A reconf=i;HEK293 Ca mobil=i;YFP-HEK293 quench=-1;ClC-1 rat inh=-10
Cc1cc(N2CCNCC2)nc2ccccc12	-2	i	/	/	-2	i
CN1CSC(=S)N(C)C1	40*	i	-27	-2	-2	i	CHOP UPR conf=30
COc1ccc(OC)c(CC(=O)O)c1	-1	-4.9*	-8	/	-1	25*	TMEM16A reconf=i;HEK293 Ca mobil=i;YFP-HEK293 quench=-1;ClC-1 rat inh=6
CCN(CC)C(=O)c1ccc(NC(=O)c2ccc(-n3cncn3)c([N+](=O)[O-])c2)cc1	0	i	/	/	-4	i
Cc1ccc(CN(Cc2ccccc2)C(=S)NCC(=O)N2CCC3(CC2)OCCO3)o1	-1	i	20	33	-4	i
CC(C)CNC(=O)c1c(N)n(Cc2ccco2)c2nc3ccccc3nc12	2	i	14	31	-1	i	TMEM16A reconf=18%*;HEK293 Ca mobil=i;YFP-HEK293 quench=-1;ClC-1 rat inh=-8
Cc1ccccc1[N+](=O)[O-]	1	i	/	/	-2	/
C=C(C)C(Cc1c(OC)ccc(C(=O)/C=C/c2ccc(O)cc2)c1O)OO (stereo unspecified)	47*	i	/	/	2	/	CHOP UPR conf=19
CC(C)(C)N1Cc2ccccc2C1=N	2	i	-9	9	-1	i
CCc1sc(C(=O)N2CCC3(CC2)OCCO3)cc1Br	-1	i	0	0	-1	100*	TMEM16A reconf=i;HEK293 Ca mobil=i;YFP-HEK293 quench=-1;ClC-1 rat inh=-9
O=C1NC(=S)N(c2ccc(F)cc2)C(=O)/C1=C\c1ccoc1	/	i	1	-9	/	/
CCN(CC)C(=O)N[C@H]1C[C@@H]2c3cccc4[nH]cc(c34)C[C@H]2N(C)C1	-2	i	5	1	-7	i	TMEM16A reconf=i;HEK293 Ca mobil=i;YFP-HEK293 quench=-1;ClC-1 rat inh=-3
CCN(c1ccc(C(O)(C(=O)OC)C(F)(F)F)cc1)S(=O)(=O)c1ccc(C)cc1 (stereo unspecified)	0	i	-44	-9	-2	i
Cc1ccc(N)c(C(=O)c2ccc(Br)cc2)c1	-1	i	42	0	0	100*	TMEM16A reconf=i;HEK293 Ca mobil=i;YFP-HEK293 quench=-1.2;ClC-1 rat inh=-7
CC(C)N1OC2CC1c1nc3ccccc3n1C2 (stereo unspecified)	-2	i	2	/	0	25*	TMEM16A reconf=i;HEK293 Ca mobil=i;YFP-HEK293 quench=-1.1;ClC-1 rat inh=-18
CCOC1=C(N2CC2)C(=O)C(OCC)=C(N2CC2)C1=O	/	i	/	/	/	/
C=CCn1cc(C=C2C(=O)NC(=O)NC2=O)c2ccccc21	1	i	/	/	0	i
CN(C)c1ccc(/C=C/[N+](=O)[O-])cc1	18	i	-74	-9	59*	i	XBP1 UPR conf=33*
[Cl][Pt+2][Cl].[NH-]C1CCCCC1[NH-] (stereo unspecified)	-2	i	/	/	-7	i
NS(=O)(=O)c1ccc(N=Cc2c(O)n(C3CCCCC3)c(=O)n(C3CCCCC3)c2=O)cc1	3	i	112*	/	46*	i	XBP1 UPR conf=40*
C=C(C)[C@H]1Cc2c(ccc3c2O[C@@H]2COc4cc(OC)c(OC)cc4[C@@H]2C3=O)O1	/	/	27	/	/	/
c1ccc(CCNCc2cccs2)cc1	0	i	/	/	-5	i
SMILES	UPR CHOP act	TMEM16A act	CHOP inhibitor	Hep lipid drop	XBP1 UPR activ	ANO1 block	others
C=CCN1C(=O)/C(=C/c2ccc3c(c2)CCCN3CCC)C(=O)NC1=S	95*	i	15	-2	-1	i	CHOP UPR conf=164*
COc1cc(CN2CCN(c3cc(C)ccc3C)CC2)ccc1O	393*	i	-11	4	14	i	CHOP UPR conf=152*
CNC(=O)OCc1n(C)cc[n+]1C	-2	i	-13	-7	1	i
C/C(=C\c1ccc(N(C)C)cc1)[N+](=O)[O-]	224*	i	-10	/	-1	i	CHOP UPR conf=150*
Cc1cccc(N2C(=O)NC(=O)/C(=C\c3cccn3-c3ccc(Cl)cc3)C2=O)c1	419*	i	35	/	-3	i	CHOP UPR conf=22
CCCCCCn1c(=O)c(C(=O)Nc2ccncc2)c(O)c2ccccc21	/	/	/	-106	/	/
O=C1NC(=O)C(=Cc2ccc(-c3ccc(Cl)cc3)o2)C(=O)N1	71*	i	/	0	0	i	CHOP UPR conf=75*
CC(C)=CCc1c(O)cc2c(c1O)C(=O)CC(c1ccc(O)cc1)O2 (stereo unspecified)	-1	i	77*	-14	-1	100*	TMEM16A reconf=i;HEK293 Ca mobil=i;YFP-HEK293 quench=-0.95;ClC-1 rat inh=-16
